Inhibition and IC50 data for one compound are collected here from ChEMBL document CHEMBL3616369, “N-O-Isopropyl Sulfonamido-Based Hydroxamates as Matrix Metalloproteinase Inhibitors: Hit Selection and in Vivo Antiangiogenic Activity” (J Med Chem, 2015).

SMILES strings stand for the structures. Active and inactive are the calls of the source. The calls are words filed in the database; no cut-off is given here.

In experiment [1] the target is T1, Matrix metalloproteinase-9 (Homo sapiens, UniProt P14780). Nature of the experiment: Inhibition of MMP9 gelatinase activity in human HUVEC at 0.001 uM by gel zymography. A digest of the protocol:
(§1)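 Gelatin zymography on 10% polyacrylamide gels with 0.1% gelatin and SDS, samples unheated. Gels renatured 30 min at room temperature. Either untreated-HUVEC conditioned medium run and gel lane slices developed overnight at 37 °C in developing buffer containing inhibitor, or medium from inhibitor-treated HUVEC developed overnight without inhibitor. Coomassie stained; bands quantified by densitometry.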

The target in experiment [2] is T1, Matrix metalloproteinase-9. Nature of the experiment: Inhibition of recombinant human activated-MMP9 using Mca-Lys-Pro-Leu-Gly-Leu-Dap(Dnp)-Ala-Arg-NH2 as fluorogenic substrate incubated for 4 hrs followed by substrate addition measured every 10 secs for 20 mins by fluorometric assay. A digest of the protocol: (§2)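 Recombinant human MMPs. Pro-forms activated with APMA: MMP-2 2 mM 1 h, MMP-9 1 mM 1 h, MMP-1 2 mM 2 h, MMP-13 1 mM 35 min, all 37 °C. MMP-3 activated with trypsin 4.4 µg/mL 30 min, then soybean trypsin inhibitor. Final enzyme 0.5 (MMP-2), 1.3 (MMP-9), 1.0 (MMP-14cd), 2.0 (MMP-1), 0.66 (MMP-13), 5 nM (MMP-3). Preincubated with inhibitor 4 h at 25 °C in Tris 50 mM pH 7.5, NaCl 150 mM, CaCl2 10 mM, Brij 35 0.05%, DMSO 1%. Substrate 2 µM final; fluorescence (ex 325/em 395 nm) every 10 s for 20 min. IC50 from vi/vo = 1/(1+[I]/IC50).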

For experiment [3], the target named is T2, 72 kDa type IV collagenase (Homo sapiens, UniProt P08253). Nature of the experiment: Inhibition of MMP2 in HUVEC assessed as suppression of protein production at 10 uM after 24 hrs by Western blot analysis. A digest of the protocol:
(§3)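 HUVEC (2x10^6) seeded, attached one day, starved 6 h in serum-free medium with 2% BSA. Pre-treated 3 h with 30 nM PMA, then exposed to inhibitor (10 µM) or DMSO vehicle for 24 h. Conditioned media and cell proteins collected. Equal protein on 10% SDS-PAGE, PVDF blot, milk block, anti-MMP-2, MMP-9 and β-actin antibodies, HRP/ECL detection.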

For experiment [4], the target named is T1, Matrix metalloproteinase-9. Kind of experiment: Inhibition of MMP9 gelatinase activity in human HUVEC by gel zymography. The gist of the method:
as §1

The species entered for another experiment is Mus musculus. Kind of experiment: Antiangiogenic activity in C57/BL6 mouse matrigel sponge assay model assessed as reduction of VEGF-A, TNFalpha and heparin-induced number of CD45-/CD31+ cells treated in plugs by flow cytometry. Format: functional, organism-based. A digest of the protocol:
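Matrigel (0.6 mL final) with VTH mix (VEGF-A 100 ng/mL, TNF-α 2 ng/mL, heparin 25 UI/mL), with or without inhibitor at 0.1-1-10 µM, injected s.c. into flanks of male C57/BL6 mice; some groups also given 0.1-1-10 µM i.p. at day 0; 8 mice/group. Plugs recovered after four days. Read-outs: hemoglobin by Drabkin reagent; collagenase IV digest, flow cytometry for CD31+ cells within CD45−CD3− gate. Mean ± SEM.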
A general note: In flow cytometry, cells or beads pass a laser one at a time.

Experiment [5] deals with T2, 72 kDa type IV collagenase. Nature of the experiment: Inhibition of MMP2 in HUVEC assessed as suppression of protein release at 10 uM after 24 hrs by Western blot analysis. A digest of the protocol: as §3
On the technique in general: A western blot detects proteins with antibodies after separation by electrophoresis.

For another experiment, the target named is T3, Interstitial collagenase (Homo sapiens, UniProt P03956).
T3 sequence (P03956 whole entry): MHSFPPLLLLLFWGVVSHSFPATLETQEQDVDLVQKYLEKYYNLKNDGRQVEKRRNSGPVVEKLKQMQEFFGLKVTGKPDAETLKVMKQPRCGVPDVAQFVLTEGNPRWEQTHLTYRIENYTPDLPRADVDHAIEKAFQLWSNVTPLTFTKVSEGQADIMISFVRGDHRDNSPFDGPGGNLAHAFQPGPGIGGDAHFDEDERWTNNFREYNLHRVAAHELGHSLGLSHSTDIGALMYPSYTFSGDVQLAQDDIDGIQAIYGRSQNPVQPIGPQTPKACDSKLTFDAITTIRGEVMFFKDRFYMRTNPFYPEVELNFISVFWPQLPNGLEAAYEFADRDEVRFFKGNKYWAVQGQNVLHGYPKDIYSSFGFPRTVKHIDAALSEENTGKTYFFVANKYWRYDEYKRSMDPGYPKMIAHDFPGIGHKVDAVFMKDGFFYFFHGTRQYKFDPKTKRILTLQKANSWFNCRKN
Nature of the experiment: Inhibition of recombinant human activated-MMP1 using Mca-Lys-Pro-Leu-Gly-Leu-Dap(Dnp)-Ala-Arg-NH2 as fluorogenic substrate incubated for 4 hrs followed by substrate addition measured every 10 secs for 20 mins by fluorometric assay. A digest of the protocol:
as §2

Experiment [6] deals with T2, 72 kDa type IV collagenase. Kind of experiment: Inhibition of MMP2 gelatinase activity in human HUVEC by gel zymography. A digest of the protocol: as §1

T1 sequence (P14780 whole entry): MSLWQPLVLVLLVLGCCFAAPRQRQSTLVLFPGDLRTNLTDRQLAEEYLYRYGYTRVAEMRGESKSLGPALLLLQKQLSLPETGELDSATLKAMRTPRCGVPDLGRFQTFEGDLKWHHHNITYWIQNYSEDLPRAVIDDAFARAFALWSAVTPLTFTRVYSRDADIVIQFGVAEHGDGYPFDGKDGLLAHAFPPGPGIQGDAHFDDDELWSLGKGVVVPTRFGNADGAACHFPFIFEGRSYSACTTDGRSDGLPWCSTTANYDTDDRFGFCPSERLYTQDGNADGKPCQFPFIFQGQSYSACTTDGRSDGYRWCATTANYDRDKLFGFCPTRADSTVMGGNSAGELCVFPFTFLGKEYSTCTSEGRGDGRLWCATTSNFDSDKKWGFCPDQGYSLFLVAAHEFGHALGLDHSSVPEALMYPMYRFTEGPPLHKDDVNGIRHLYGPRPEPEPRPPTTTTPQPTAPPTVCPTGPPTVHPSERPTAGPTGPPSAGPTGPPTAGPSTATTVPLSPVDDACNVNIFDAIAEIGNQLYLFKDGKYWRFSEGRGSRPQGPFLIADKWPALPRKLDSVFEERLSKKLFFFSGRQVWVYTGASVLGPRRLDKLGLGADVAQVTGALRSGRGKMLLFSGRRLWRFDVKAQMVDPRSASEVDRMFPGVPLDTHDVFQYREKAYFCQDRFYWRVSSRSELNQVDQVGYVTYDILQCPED
T2 sequence (P08253 110-660 limits assumed): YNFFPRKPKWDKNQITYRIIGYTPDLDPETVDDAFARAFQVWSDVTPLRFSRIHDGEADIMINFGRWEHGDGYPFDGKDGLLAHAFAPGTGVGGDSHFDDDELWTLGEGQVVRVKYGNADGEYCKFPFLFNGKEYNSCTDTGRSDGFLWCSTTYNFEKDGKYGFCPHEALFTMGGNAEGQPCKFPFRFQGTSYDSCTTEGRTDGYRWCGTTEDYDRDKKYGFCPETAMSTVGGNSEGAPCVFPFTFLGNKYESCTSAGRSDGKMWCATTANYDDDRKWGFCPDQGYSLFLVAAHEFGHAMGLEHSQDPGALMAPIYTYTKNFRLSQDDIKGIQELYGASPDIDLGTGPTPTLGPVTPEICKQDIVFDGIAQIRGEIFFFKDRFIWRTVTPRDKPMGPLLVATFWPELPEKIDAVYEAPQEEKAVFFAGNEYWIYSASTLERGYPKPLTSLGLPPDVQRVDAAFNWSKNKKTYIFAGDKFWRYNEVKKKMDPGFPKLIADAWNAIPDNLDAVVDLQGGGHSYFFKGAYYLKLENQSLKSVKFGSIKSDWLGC

On to `COc1ccc(-c2ccc(S(=O)(=O)N(OC(C)C)[C@H](CCN3C(=O)c4ccccc4C3=O)C(=O)NO)cc2)cc1`, for which the inhibition entry in experiment [1], in experiment [3] and in experiment [5] was “Active” throughout. The IC50 (in general, the concentration that inhibits the measured activity by half) in experiment [2] was 0.43 nM; at Interstitial collagenase, 200 nM. The inhibition entry (in experiment [4]; in the experiment filed under Mus musculus; in experiment [6]) was “Dose-dependent effect” throughout.
